Screening data deposited in PubChem by The Scripps Research Institute Molecular Screening Center.
A selection: hits, their analogues and other compounds. The true share with any hit is near 1.8%.
CHRM4 antagonist = antagonists of human muscarinic M4 receptor (CHRM4). AID 624125. CHO-hM4 cells, ACh EC80, Fluo-8 calcium fluorescence. 0.73% of 360,000 active. inhibition, % at 3 µM;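 active means inhibition above its plate's cutoff, the mean inhibition of sample wells plus 3 SD, cut at about 27% in these data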;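 further: 0% = acetylcholine EC80 with DMSO and 100% = DMSO without agonist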
M4 ag = agonists of human muscarinic M4 receptor (CHRM4) | P08173 | CHO-K1 hM4/Gqi5, Fluo-8 calcium fluorescence; vehicle 0%, full acetylcholine response 100% | activation, % at 3 µM | 0.14% of 360,000 active;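 active means activation above the run mean over all test wells plus 3 SD, cut at about 32% in these data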;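 further: peak over basal fluorescence ratio per well then scaled between controls; 0% = DMSO wells and 100% = acetylcholine at EC100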
CHRM5 agonist = agonists of human muscarinic M5 receptor (CHRM5) | P08912 | CHO-K1 hM5 cells, Fluo-8 calcium fluorescence; 0% DMSO wells, 100% maximal acetylcholine response | activation, % at 3 µM | 0.19% of 360,000 active | AID 624037;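 active means activation above the run's mean over test compounds plus 3 SD, cut at about 23% in these data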;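 further: signal is peak over basal fluorescence ratio across the kinetic read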
Target sequence (P08912 whole entry, looked up): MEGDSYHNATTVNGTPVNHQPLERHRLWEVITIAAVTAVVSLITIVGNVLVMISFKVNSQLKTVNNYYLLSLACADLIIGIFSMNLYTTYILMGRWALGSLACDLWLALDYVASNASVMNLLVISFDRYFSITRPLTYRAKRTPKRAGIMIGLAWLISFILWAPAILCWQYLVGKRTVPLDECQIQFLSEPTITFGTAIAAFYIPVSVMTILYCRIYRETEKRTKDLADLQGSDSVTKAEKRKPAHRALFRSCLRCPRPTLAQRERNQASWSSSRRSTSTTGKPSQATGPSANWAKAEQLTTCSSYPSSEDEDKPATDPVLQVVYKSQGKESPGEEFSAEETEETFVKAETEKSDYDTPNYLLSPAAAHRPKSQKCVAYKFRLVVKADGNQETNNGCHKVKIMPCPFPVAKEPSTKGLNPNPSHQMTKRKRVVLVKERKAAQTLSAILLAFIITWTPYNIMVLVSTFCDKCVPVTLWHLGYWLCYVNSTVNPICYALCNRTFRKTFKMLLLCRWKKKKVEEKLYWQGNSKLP
M5 PAM = positive allosteric modulators of human muscarinic M5 receptor | P08912 | CHO-K1 hM5, Fluo-8 calcium, ACh EC20 PAM; 0% = ACh EC20, 100% = ACh EC100 | activation, % at 3 µM | 0.3% of 360,000 active | AID 624038;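 active means activation above the run cutoff, the mean activation of all test compounds plus 3 SD, cut at about 18% in these data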
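System: CHO-K1 hM5 cells. Reagent: acetylcholine, EC20 level. Compound dosing: single dose, 3 µM nominal final test concentration. Timing: Post-acetylcholine fluorescence recording 140 s. Detection: Fluo-8 calcium fluorescence. Read-out: % activation, ACh-normalized. Benchmarks: ACh EC20 and EC100 wells. Repeats: singlicate, one well per test compound.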
M4 PAM = CHRM4 positive allosteric modulation | CHO-K1 hM4/Gqi5, Fluo-8 calcium fluorescence, ACh EC20; 0% = ACh EC20, 100% = maximal ACh | AID 624126 | activation, % at 3 µM | 0.4% of 360,000 active | P08173;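 active means activation above its plate's cutoff, the mean activation of sample wells plus 3 SD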
M5 antag = blocks acetylcholine activation of human M5 receptor; P08912; CHO-hM5 cells, Fluo-8 calcium fluorescence, ACh EC80; inhibition, % at 3 µM; 0.59% of 360,000 active; AID 624040;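 active means inhibition above a per-plate cutoff, the mean of that plate's test compounds plus 3 SD, cut at about 27% in these data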;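 further: 0% = acetylcholine EC80 with DMSO and 100% = DMSO without agonist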
Starred values were filed as active, the others as inactive.

SMILES	CHRM4 antagonist	M4 ag	CHRM5 agonist	M5 PAM	M4 PAM	M5 antag
CCCCCc1cc(=O)oc2c(C(CCN(CC)CC)c3cc(OC)c(OC)c(OC)c3)c(OC)cc(OC)c12 (stereo not drawn)	24	8	-10	-14	-3	8
C/C(CC(=O)Nc1ccccc1Br)=N\NC(=O)C(=O)N1CCCC1	1	0	-6	61*	5	2
O=C(Nc1cccnc1)c1ccc(-c2ccccc2)cc1	4	5	-1	-9	-10	4
Cc1ccc(C(=O)NC(C)c2ccc(F)cc2)cc1 (stereo not drawn)	1	0	-4	-3	6	7
O=C(Nc1ccc(Cl)c(Cl)c1)Nc1ccccc1O	16	18	3	-25	-9	42*
COc1ccc(OC)c(S(=O)(=O)N2CCCC(C)C2)c1 (stereo not drawn)	-6	0	-2	10	28*	-10
Cc1ccccc1CN1CCN(CC2CC3C=CC2C3)CC1 (stereo not drawn)	44*	2	-6	-16	-21	6
CCCCn1c(N)c(N(CC(C)C)C(=O)CCN2C(=O)C3CC=CCC3C2=O)c(=O)[nH]c1=O (stereo not drawn)	0	1	-1	0	4	-6
CCOC(=O)N1CCC(NC2CCCCCCC2)CC1	47*	1	-8	-4	-26	5
O=C(Nc1ccccc1)N(c1ccccc1)C1C=CS(=O)(=O)C1 (stereo not drawn)	45*	-1	-2	-5	-11	6
COc1ccc(/C=N\NC(=O)c2ccc([N+](=O)[O-])cc2)cc1COc1c(F)c(F)cc(F)c1F	0	0	-4	-9	-1	27*
CCn1cc([N+](=O)[O-])c(=O)c2cc(F)c(N3CCOCC3)cc21	7	0	-3	-1	3	6
COc1ccc(Cc2n[nH]c(=S)n2NC(=O)Nc2ccc(Cl)c(Cl)c2)cc1	23	14	6	-24	-34	30*
C=CCNc1ncnc2c1ncn2[C@H]1CN(Cc2ccc(F)cc2)C[C@@H](CO)O1	-7	2	2	-1	7	6
CN(C)c1ccc(CC(=O)N2CCCC(c3cc(C(=O)Nc4ccc(F)c(Cl)c4)no3)C2)cc1 (stereo not drawn)	28*	16	3	-12	-13	17
Cc1ccc(N/N=C2\CS(=O)(=O)N(C)c3ccsc32)cc1	8	1	-6	-9	0	1
C=CCNC(=O)c1ccc(CN2CCC(Cc3ccccc3)CC2)cc1	28*	2	-23	-19	-16	-6
CC(=O)Nc1ccc(-n2c(=O)c3ccccc3c3ccccc3c2=O)cc1	-10	2	1	-6	19	8
COC(=O)c1ccc(-c2nc(O)c3cnccn23)cc1	-3	34*	-4	-1	3	8
Cc1cc(C(=O)CSc2nc3ccc(Cl)cc3[nH]2)c(C)n1CC1CCCO1 (stereo not drawn)	31*	12	4	-18	-12	19
CN1CCN(S(=O)(=O)c2ccc(N3CCN(S(=O)(=O)/C=C/c4ccccc4)CC3)nc2)CC1	30*	2	-12	-16	-14	-6
C=CCNC(=O)Nc1ccc(Cl)cn1	-5	0	0	1	21*	-1
Cc1noc(C)c1C(=O)Nc1ccc(S(=O)(=O)N2CCC(C)CC2)cc1	1	11	9	-1	-5	1
Cc1cc(N/N=C/c2ccc(O)cc2O)nc(-c2ccccc2O)n1	30*	21	5	-17	-25	24
Cn1nnc2cc(C(=O)NC3CC3)ccc21	11	0	0	40*	10	8
SMILES	CHRM4 antagonist	M4 ag	CHRM5 agonist	M5 PAM	M4 PAM	M5 antag
CCN(CC)c1ccc(/C=C(/C#N)C(=O)NC(C)C)o1	7	10	6	-1	5	14
c1csc(CCNc2ncnc3sc4c(c23)CCC4)c1	11	14	5	-20	-4	32*
O=C(O)c1cccc(-n2c(-c3cnccn3)n[nH]c2=S)c1	-6	1	3	18*	4	-7
COc1ccc(OC)c(NC(=O)CSc2nnc3ccc(-c4ccncc4)nn23)c1	-7	2	-14	2	-19	5
CCN(c1ccccc1)S(=O)(=O)c1ccc(Cl)c(C(=O)OCC(=O)c2[nH]c(C)c(C(C)=O)c2C)c1	28*	5	-4	-17	-37	16
O=C(c1cccc(S(=O)(=O)Nc2ccccc2Cl)c1)N1CCN(c2ccccc2O)CC1	15	9	5	-6	-8	-3
O=C1CC(SC(=NCc2ccc3c(c2)OCO3)Nc2ccccc2)C(=O)N1c1ccccc1 (stereo not drawn)	-19	1	0	14	24*	-7
O=C(COC(=O)c1cc(S(=O)(=O)N2CCCC2)ccc1O)Nc1ccc(S(=O)(=O)N2CCOCC2)cc1	15	4	-4	4	37*	9
C/C(CC(=O)Nc1ccc(Cl)cc1Cl)=N\NC(=O)C(=O)N1CCCC1	-1	0	-1	2	-3	0
CC(C)c1cc(C(=O)Nc2cc(Br)ccc2O)no1	4	1	-4	-14	-8	34*
COc1ccc(NC(=S)N(CCCOC(C)C)C2CCN(C(C)=O)CC2)cc1Cl	-4	6	-3	-5	-8	3
Cc1cccnc1C(NC(=O)C1CCN(Cc2ccccc2)CC1)c1ccc(F)cc1 (stereo not drawn)	-1	2	-3	-16	1	2
CCc1cc(C(=O)Cc2nc3ccccc3s2)c(O)cc1OCC(=O)O	36*	1	3	0	6	-3
Nc1nc(Cl)cc(N2CCC(c3cc(-c4ccc(Cl)cc4)n[nH]3)CC2)n1	36*	26	14	-25	-7	39*
COC[C@@H]1CCCN1[C@@H]1CS(=O)(=O)N[C@H]1COCc1ccccc1	-1	0	3	5	0	-2
COc1ccc2[nH]c3c(N4CCc5ccccc5C4)ncnc3c2c1	19	25	2	-18	-15	8
Cc1n[nH]c(C)c1N1C(=O)c2cccc3c(N4CCCCCC4)ccc(c23)C1=O	41*	85*	76*	-21	-29	54*
Cn1nnnc1NN=Cc1ccccc1	-2	0	-2	-7	3	0
CNC(=S)N/N=C(\C)c1ccc(C)c(C)c1	27*	-1	-2	-2	-1	6
CCOC(=O)C1=C(C)N=C2c3ccccc3C(=O)C2C1c1ccc(Cl)cc1 (stereo not drawn)	6	6	-2	-3	-7	0
